A word on the inhibition in vivo: it is the drop in the measured response relative to a control, in per cent.

Each structure is given as a SMILES string.

This passage reports inhibition in vivo and Swelling results from ChEMBL document CHEMBL1126267, “A novel synthesis and potent antiinflammatory activity of 4-hydroxy-2(1H)-oxo-1-phenyl-1,8-naphthyridine-3-carboxamides” (1992).

Common to all, as to assay type: functional
Conditions in all cases: route oral

The subject of assay [1] is Rattus norvegicus. Put plainly: Inhibition of Zymosan-induced rat's paw edema(ZPE) after peroral administration of 100 mg/kg dose. Summed up:
(§1)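 Male Wistar rats (about 150 g) were dosed orally with compound suspended in 5% arabic gum, 1 h before a subplantar hind-paw injection of 0.1 mL saline. The irritant was 1% zymosan for 33 or 1% λ-carrageenin for 34. Paw volume was measured by plethysmograph before dosing and at 4 h (zymosan) or 3 h (carrageenin). Swelling is relative to initial volume, as mean ± SEM. % inhibition is versus the control group's mean swelling.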

Assay [2] concerns Rattus norvegicus. Description: Antiinflammatory activity on Zymosan-induced rat's paw edema(ZPE) after peroral administration of 100 mg/kg dose with control swelling of 62.0%. Summed up: (§2)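 Male Wistar rats weighing about 150 g were dosed orally with compound suspended in 5% arabic gum. 1 h later, 1% zymosan in 0.1 mL saline was injected subplantarly into the hind paw. Paw volume was measured by plethysmograph before dosing and 4 h after zymosan, with edema as the volume difference. Inhibition % was derived from mean swelling versus the control group.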

The subject of assay [3] is Rattus norvegicus. Put plainly: Compound was tested for the inhibition of rat reversed passive Arthus pleurisy after peroral administration of 100 mg/kg dose at 0.62 mL of exudate volume with 0.54 mL of control (injected intrapleurally). Put shortly: (§3)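 Male Wistar rats (about 250 g) were given compound orally before the antiserum. Under ether anesthesia, 0.2 mL rabbit anti-egg albumin antiserum was injected intrapleurally. After 30 min, egg albumin (15 mg/100 g body weight in 0.1 mL saline) was given iv. Rats were killed 4.5 h later and the thoracic cavity was rinsed with 5 mL saline. Exudate volume and infiltrated cell number were measured, with inhibition % versus controls as mean ± SEM.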

Assay [4] has as its system Rattus norvegicus. Put plainly: Antiinflammatory activity on Carrageenan rat's paw edema(CPE) after peroral administration of 100 mg/kg dose with control swelling of 68.1%. (In general: Carrageenan injected into the paw causes an acute inflammation.)
Assay [5] concerns Rattus norvegicus. Put plainly: Inhibition of carrageenan-induced rat's paw edema (CPE) after peroral administration of 100 mg/kg dose. Summed up:
as §1

Assay [6] deals with Rattus norvegicus. Put plainly: Compound was tested for the inhibition of rat reversed passive Arthus pleurisy after peroral administration of 100 mg/kg dose at 3.43+/-0.11*10e6 no of cells with 3.62*10e6 cells of control. Summed up:
(§4)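 Male Wistar rats (about 250 g) under ether received 0.2 mL rabbit anti-egg-albumin antiserum intrapleurally. Thirty min later they got 15 mg EA/100 g body weight in 0.1 mL saline iv. Compounds were given orally beforehand. Rats were killed 4.5 h after induction and the thoracic cavity rinsed with 5 mL saline. Exudate volume and infiltrated cell count were read as mean ± SE. % inhibition is versus control.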

Assay [7] concerns Rattus norvegicus. Put plainly: Antiinflammatory activity on Carrageenan rat's paw edema(CPE) after peroral administration of 100 mg/kg dose with control swelling of 64.2%.
In assay [8] the test system is Rattus norvegicus. Description: Antiinflammatory activity on Zymosan-induced rat's paw edema(ZPE) after peroral administration of 100 mg/kg dose with control swelling of 71.7%. Summed up:
as §2

For assay [9], the system named is Rattus norvegicus. Description: Compound was tested for the inhibition of rat reversed passive Arthus pleurisy after peroral administration of 100 mg/kg dose at 3.74*10e6 no of cells with 7.4*10e6 cells of control. Put shortly:
as §4

Assay [10] relates to Rattus norvegicus. Put plainly: Compound was tested for the inhibition of rat reversed passive Arthus pleurisy after peroral administration of 100 mg/kg dose at 0.64 mL of exudate volume with 0.82 mL of control (injected intrapleurally). Summed up:
as §3

Assay [11] has as its system Rattus norvegicus. Description: Antiinflammatory activity on Zymosan-induced rat's paw edema(ZPE) after peroral administration of 100 mg/kg dose with control swelling of 62.8%. Summed up: as §2
In assay [12] the test system is Rattus norvegicus. Description: Compound was tested for the inhibition of rat reversed passive Arthus pleurisy after peroral administration of 100 mg/kg dose at 4.47*10e6 no of cells with 5.72*10e6 cells of control. Put shortly: as §4
Assay [13] has as its system Rattus norvegicus. Description: Compound was tested for the inhibition of rat reversed passive Arthus pleurisy after peroral administration of 100 mg/kg dose at 0.8 mL of exudate volume with 0.84 mL of control (injected intrapleurally). Summed up:
as §3

Assay [14] deals with Rattus norvegicus. Description: Compound was tested for the inhibition of rat reversed passive Arthus pleurisy after peroral administration of 100 mg/kg dose at 0.65 mL of exudate volume with 0.82 mL of control (injected intrapleurally). Put shortly:
as §4

Assay [15] relates to Rattus norvegicus. Put plainly: Compound was tested for the inhibition of rat reversed passive Arthus pleurisy after peroral administration of 100 mg/kg dose at 6.01*10e6 no of cells with 7.4*10e6 cells of control. Summed up:
as §4

The test system of assay [16] is Rattus norvegicus. Put plainly: Compound was tested for the inhibition of rat reversed passive Arthus pleurisy after peroral administration of 100 mg/kg dose at 0.71 mL of exudate volume with 0.84 mL of control (injected intrapleurally). Summed up: as §3
Assay [17] relates to Rattus norvegicus. Put plainly: Compound was tested for the inhibition of rat reversed passive Arthus pleurisy after peroral administration of 100 mg/kg dose at 4.4*10e6 no of cells with 5.72*10e6 cells of control. Put shortly: as §4
Assay [18] relates to Rattus norvegicus. Put plainly: Antiinflammatory activity on Carrageenan rat's paw edema(CPE) after peroral administration of 100 mg/kg dose with control swelling of 74.7%.
In assay [19] the test system is Rattus norvegicus. Put plainly: Antiinflammatory activity on Zymosan-induced rat's paw edema(ZPE) after peroral administration of 100 mg/kg dose with control swelling of 72.9%. Put shortly:
as §2

In assay [20] the test system is Rattus norvegicus. Put plainly: Compound was tested for the inhibition of rat reversed passive Arthus pleurisy after peroral administration of 100 mg/kg dose at 3.44*10e6 no of cells with 7.4*10e6 cells of control. Put shortly:
as §4

The subject of assay [21] is Rattus norvegicus. Put plainly: Compound was tested for the inhibition of rat reversed passive Arthus pleurisy after peroral administration of 100 mg/kg dose at 0.58 mL of exudate volume with 0.82 mL of control (injected intrapleurally). Put shortly: as §3
Assay [22] relates to Rattus norvegicus. Put plainly: Antiinflammatory activity on Carrageenan rat's paw edema(CPE) after peroral administration of 100 mg/kg dose with control swelling of 73.7%.
Assay [23] concerns Rattus norvegicus. Description: Compound was tested for the inhibition of rat reversed passive Arthus pleurisy after peroral administration of 100 mg/kg dose at 4.81*10e6 no of cells with 5.72*10e6 cells of control. Summed up: as §4

Regarding `O=C(Nc1ccc(Cl)cc1)c1c(O)c2cccnc2n(-c2ccccc2)c1=O`, the inhibition in vivo at 100 mg/kg in the assay with Rattus norvegicus [1] is 11.6%; with Rattus norvegicus [3], -16.3%; in the assay with Rattus norvegicus [5], 2.5%; in the assay with Rattus norvegicus [6], 18.8%. Besides, the values for the Swelling with Rattus norvegicus [2] and in the assay with Rattus norvegicus [4] were 54.8% and 66.4%, respectively.
For `O=C(NCc1ccncc1)c1c(O)c2cccnc2n(-c2ccccc2)c1=O`, the inhibition in vivo at 100 mg/kg with Rattus norvegicus [1] came to 10%; with Rattus norvegicus [9], 49.5%; in the assay with Rattus norvegicus [10], 22%; in the assay on Rattus norvegicus [5] it was 15.4%. The results for the Swelling in the assay on Rattus norvegicus [7] and with Rattus norvegicus [8] were 54.3% and 64.5%, respectively.
Turning to `COc1ccc(NC(=O)c2c(O)c3cccnc3n(-c3ccccc3)c2=O)cc1`, the Swelling in the assay on Rattus norvegicus [11] was found to be 62.6%; with Rattus norvegicus [4], 69.4%. Further, the inhibition in vivo at 100 mg/kg with Rattus norvegicus [12] was 25.4%; in the assay on Rattus norvegicus [1], 0.3%; with Rattus norvegicus [13], 5.1%; in the assay with Rattus norvegicus [5], -1.9%.
As for `O=C(Nc1ccc(Cl)nc1)c1c(O)c2cccnc2n(-c2ccccc2)c1=O`, the inhibition in vivo at 100 mg/kg in the assay with Rattus norvegicus [1] is 9.2%; with Rattus norvegicus [14], 20.7%; in the assay with Rattus norvegicus [5], -4%; with Rattus norvegicus [15] it was 18.8%. Besides, the Swelling in the assay with Rattus norvegicus [7] came out at 66.8%; in the assay on Rattus norvegicus [8], 65.1%.
Turning to `COc1ccccc1NC(=O)c1c(O)c2cccnc2n(-c2ccccc2)c1=O`, the inhibition in vivo at 100 mg/kg in the assay on Rattus norvegicus [1] was 8.1%; with Rattus norvegicus [16], 16.7%; with Rattus norvegicus [17], 26.8%; with Rattus norvegicus [5] it was -10.1%. The Swelling is recorded as 70.7% with Rattus norvegicus [7] and 65.9% in the assay on Rattus norvegicus [8].
For the compound `CCOC(=O)c1c(O)c2cccnc2n(-c2ccccc2)c1=O`, the inhibition in vivo at 100 mg/kg with Rattus norvegicus [1] was 23.5%; in the assay with Rattus norvegicus [5], 15.5%. The Swelling is listed as 47.2% with Rattus norvegicus [2] and 63.1% in the assay on Rattus norvegicus [18].
Turning to `O=C(NCc1cccnc1)c1c(O)c2cccnc2n(-c2ccccc2)c1=O`, the Swelling in the assay on Rattus norvegicus [19] is given as 54.3%; with Rattus norvegicus [22], 62.8%. Further, the inhibition in vivo at 100 mg/kg with Rattus norvegicus [1] was 25.5%; in the assay with Rattus norvegicus [20] it was 53.5%; in the assay on Rattus norvegicus [21] it was 29.3%; in the assay on Rattus norvegicus [5], 14.7%.
Consider `O=C(Nc1ccc([N+](=O)[O-])cc1)c1c(O)c2cccnc2n(-c2ccccc2)c1=O`, for which the Swelling in the assay with Rattus norvegicus [11] came out at 67.6%; with Rattus norvegicus [4] it was 85.7%. Moreover, the inhibition in vivo at 100 mg/kg is -7.6% in the assay on Rattus norvegicus [1], 16.7% in the assay on Rattus norvegicus [16], 18.5% with Rattus norvegicus [23] and -25.8% in the assay on Rattus norvegicus [5].
